pEC50: −log10 of the molar value. Calls of active or inactive are those of the source. The calls are words filed in the database; no cut-off is given here.

Data set [1] is described as follows: Intrinsic clearance in human liver microsomes pre-incubated at 37 degC for 5 mins before NADPH addition by LCMS/MS method. Format: ADME. To be noted: read-out: CLH.
The target of the next data set is T1, Cytochrome P450 2B6 (Homo sapiens, UniProt P20813).
T1 sequence (P20813 whole entry): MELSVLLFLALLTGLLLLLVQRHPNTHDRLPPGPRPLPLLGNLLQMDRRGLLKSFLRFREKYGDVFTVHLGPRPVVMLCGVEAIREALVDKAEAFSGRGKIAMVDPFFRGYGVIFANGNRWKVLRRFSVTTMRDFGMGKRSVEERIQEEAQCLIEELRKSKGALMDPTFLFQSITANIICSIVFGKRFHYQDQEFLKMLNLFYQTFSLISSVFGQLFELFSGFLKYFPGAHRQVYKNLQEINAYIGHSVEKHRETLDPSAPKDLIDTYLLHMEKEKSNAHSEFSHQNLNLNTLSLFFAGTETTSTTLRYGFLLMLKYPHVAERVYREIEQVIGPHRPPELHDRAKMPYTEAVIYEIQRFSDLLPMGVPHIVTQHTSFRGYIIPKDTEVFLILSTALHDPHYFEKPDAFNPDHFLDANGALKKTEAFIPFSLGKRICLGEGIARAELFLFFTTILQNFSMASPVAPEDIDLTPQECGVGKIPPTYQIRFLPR
The data set is described as follows: Induction of CYP2B6 activation in human hepatocytes at 0.2 to 20 uM incubated for 48 hrs using bupropion substrate. In kind it is ADME, cell-based, Hepatocyte. The method in brief: (§1)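 Primary human hepatocytes seeded on collagen and cultured in collagen-Matrigel sandwich. On day 3 they are treated for 48 h with DMSO, test compound at varying concentrations, or reference inducer (3-methylcholanthrene for CYP1A2, phenobarbital for CYP2B6, rifampicin for CYP3A4/5). Probe substrates are then added (phenacetin, bupropion, testosterone) and marker metabolites quantified (acetaminophen, hydroxybupropion, 6-β-hydroxytestosterone).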

The next data set addresses Cytochrome P450 3A4 (Homo sapiens, UniProt P08684). The data set is described as follows: Induction of CYP3A4 activation in human hepatocytes at 0.2 to 20 uM incubated for 48 hrs using testosterone substrate. Format: ADME, cell-based, Hepatocyte. In short, it runs like this: as §1
A short description of data set [2]: Oral bioavailability in Han Wistar rat at 5 to 10 mg/kg by LC-MS/MS method. Format: ADME, organism-based. Conditions: in vivo.
In a further data set the target is T2, Cytochrome P450 1A2 (Homo sapiens, UniProt P05177).
T2 sequence (P05177 whole entry): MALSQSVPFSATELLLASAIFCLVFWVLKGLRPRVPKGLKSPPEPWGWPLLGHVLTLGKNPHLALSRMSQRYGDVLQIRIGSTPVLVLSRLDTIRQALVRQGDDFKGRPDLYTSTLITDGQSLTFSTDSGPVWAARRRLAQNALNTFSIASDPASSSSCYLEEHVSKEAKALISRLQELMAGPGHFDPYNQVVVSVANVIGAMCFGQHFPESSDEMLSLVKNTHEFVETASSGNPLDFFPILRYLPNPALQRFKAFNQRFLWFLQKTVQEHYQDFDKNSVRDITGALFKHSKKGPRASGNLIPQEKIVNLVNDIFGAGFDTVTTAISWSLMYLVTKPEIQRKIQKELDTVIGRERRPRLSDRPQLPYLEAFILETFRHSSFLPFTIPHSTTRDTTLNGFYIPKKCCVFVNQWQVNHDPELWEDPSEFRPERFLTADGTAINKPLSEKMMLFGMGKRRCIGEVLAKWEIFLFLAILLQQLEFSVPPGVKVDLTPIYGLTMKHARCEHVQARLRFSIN
The experiment in a line: Induction of CYP1A2 activation in human hepatocytes at 0.2 to 20 uM incubated for 48 hrs using phenacetin substrate. In kind it is ADME, cell-based, Hepatocyte. In short, it runs like this: as §1

Data set [3] is described as follows: Clearance in Han Wistar rat at 2 to 4 mg/kg, iv by LC-MS/MS method. Format: ADME, organism-based. Conditions: in vivo.
The target in data set [4] is T3, Cytochrome P450 3A5 (Homo sapiens, UniProt P20815). The experiment in a line: Induction of CYP3A5 activation in human hepatocytes at 2 uM incubated for 48 hrs using testosterone substrate. In kind it is ADME, cell-based, Hepatocyte. In short, it runs like this:
as §1

In data set [5] the target is T3, Cytochrome P450 3A5. The experiment in a line: Induction of CYP3A5 activation in human hepatocytes at 0.2 to 20 uM incubated for 48 hrs using testosterone substrate. Format: ADME, cell-based, Hepatocyte. In short, it runs like this: as §1
Data set [6] addresses T4, Sphingosine 1-phosphate receptor 1 (Homo sapiens, UniProt P21453). The experiment in a line: Antagonist activity against human S1P1 receptor expressed in human U2OS cells co-expressing GFP assessed as inhibition of S1P-induced receptor translocation. In kind it is cell-based. The method in brief:
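Cellular S1P1 translocation (internalization) assay with antagonist; EC50 reported as mean of at least three separate determinations ± standard deviation.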

Data set [7] addresses Sphingosine 1-phosphate receptor 1 (Mus musculus) (UniProt O08530). The data set is described as follows: Antagonist activity against mouse S1P1 receptor expressed in human U2OS cells co-expressing GFP assessed as inhibition of S1P-induced receptor translocation. Format: cell-based.
The target in data set [8] is Sphingosine 1-phosphate receptor 3 (Homo sapiens) (UniProt Q99500). The experiment in a line: Antagonist activity against S1P3 receptor (unknown origin).
Sequence of Sphingosine 1-phosphate receptor 3 (Homo sapiens) (Q99500 whole entry): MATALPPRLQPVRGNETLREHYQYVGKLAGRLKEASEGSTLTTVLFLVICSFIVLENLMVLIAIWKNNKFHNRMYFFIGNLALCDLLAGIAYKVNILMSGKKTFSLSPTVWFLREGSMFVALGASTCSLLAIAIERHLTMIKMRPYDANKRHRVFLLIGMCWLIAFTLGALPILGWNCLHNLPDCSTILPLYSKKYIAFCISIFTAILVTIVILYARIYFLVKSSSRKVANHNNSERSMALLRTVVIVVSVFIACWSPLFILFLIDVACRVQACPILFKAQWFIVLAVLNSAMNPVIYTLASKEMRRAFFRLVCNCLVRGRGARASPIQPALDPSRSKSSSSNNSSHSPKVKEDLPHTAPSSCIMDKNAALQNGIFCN
For data set [9], the target named is T4, Sphingosine 1-phosphate receptor 1. The experiment in a line: Antagonist activity against S1P1 receptor (unknown origin) expressed in human U2OS cells co-expressing GFP assessed as right-ward shift of S1P-induced response. In kind it is cell-based. The method in brief: (§2)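 S1P concentration-response curves for receptor internalization run at a series of fixed antagonist concentrations, giving both curve shift and maximal internalization.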

Data set [10] shares this target. The experiment in a line: Antagonist activity against S1P1 receptor (unknown origin) expressed in human U2OS cells co-expressing GFP assessed as reduction in maximal amount of S1P-induced receptor translocation. In kind it is cell-based. The method in brief:
as §2

T4 sequence (P21453 whole entry): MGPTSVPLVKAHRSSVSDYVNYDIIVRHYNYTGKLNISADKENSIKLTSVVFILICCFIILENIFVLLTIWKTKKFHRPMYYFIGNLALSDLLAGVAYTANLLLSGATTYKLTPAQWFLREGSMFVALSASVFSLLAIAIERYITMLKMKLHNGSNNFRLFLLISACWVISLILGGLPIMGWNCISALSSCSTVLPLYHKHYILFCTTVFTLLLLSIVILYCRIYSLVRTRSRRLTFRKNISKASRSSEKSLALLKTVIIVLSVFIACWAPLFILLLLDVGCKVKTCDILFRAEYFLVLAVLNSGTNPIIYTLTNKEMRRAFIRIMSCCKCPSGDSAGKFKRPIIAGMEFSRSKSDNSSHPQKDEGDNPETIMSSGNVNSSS
T3 sequence (P20815 whole entry): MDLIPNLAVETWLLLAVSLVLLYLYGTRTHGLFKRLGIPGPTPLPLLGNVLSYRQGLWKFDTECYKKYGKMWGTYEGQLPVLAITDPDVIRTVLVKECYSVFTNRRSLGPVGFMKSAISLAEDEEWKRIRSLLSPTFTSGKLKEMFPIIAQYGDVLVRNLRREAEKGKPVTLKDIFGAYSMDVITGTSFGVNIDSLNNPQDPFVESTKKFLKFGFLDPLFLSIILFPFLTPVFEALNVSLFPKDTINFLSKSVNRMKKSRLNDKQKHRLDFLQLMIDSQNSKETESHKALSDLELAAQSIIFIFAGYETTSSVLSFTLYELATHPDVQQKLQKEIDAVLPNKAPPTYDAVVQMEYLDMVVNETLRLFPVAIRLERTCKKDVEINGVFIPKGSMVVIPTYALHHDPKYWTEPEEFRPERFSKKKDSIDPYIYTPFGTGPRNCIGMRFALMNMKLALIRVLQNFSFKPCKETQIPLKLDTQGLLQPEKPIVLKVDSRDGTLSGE
Sequence of Cytochrome P450 3A4 (P08684 whole entry): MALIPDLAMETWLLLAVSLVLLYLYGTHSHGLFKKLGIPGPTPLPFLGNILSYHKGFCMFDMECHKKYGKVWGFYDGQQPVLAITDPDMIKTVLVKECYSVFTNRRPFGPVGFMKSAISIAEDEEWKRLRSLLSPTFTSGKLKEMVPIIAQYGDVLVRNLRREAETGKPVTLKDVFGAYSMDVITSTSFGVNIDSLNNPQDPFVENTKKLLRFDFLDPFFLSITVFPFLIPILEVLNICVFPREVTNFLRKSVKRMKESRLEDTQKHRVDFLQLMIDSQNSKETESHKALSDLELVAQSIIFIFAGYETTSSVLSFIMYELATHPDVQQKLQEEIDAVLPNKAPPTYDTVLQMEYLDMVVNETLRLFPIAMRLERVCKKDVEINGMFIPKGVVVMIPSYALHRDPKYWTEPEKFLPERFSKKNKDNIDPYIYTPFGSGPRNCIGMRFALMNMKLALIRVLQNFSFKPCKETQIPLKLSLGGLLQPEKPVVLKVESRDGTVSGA
Sequence of Sphingosine 1-phosphate receptor 1 (Mus musculus) (O08530 whole entry): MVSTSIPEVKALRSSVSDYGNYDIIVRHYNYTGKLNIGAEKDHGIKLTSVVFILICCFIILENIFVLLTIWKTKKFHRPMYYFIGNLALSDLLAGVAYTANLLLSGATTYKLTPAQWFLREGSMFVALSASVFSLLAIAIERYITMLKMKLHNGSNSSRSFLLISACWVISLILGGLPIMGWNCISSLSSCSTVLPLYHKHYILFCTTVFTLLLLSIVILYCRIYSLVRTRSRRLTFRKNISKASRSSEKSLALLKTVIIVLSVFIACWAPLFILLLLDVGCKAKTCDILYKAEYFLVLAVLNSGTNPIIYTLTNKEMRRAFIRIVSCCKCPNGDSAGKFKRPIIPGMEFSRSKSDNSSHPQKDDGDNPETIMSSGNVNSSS

With `CCn1c([C@@H](C)NS(=O)(=O)c2ccc(Cl)cc2)nc2ccc(C(F)(F)F)cc21`, the microsomal CLint in data set [1] is over 100 µL/min/mg. In addition, the Activity result at Cytochrome P450 2B6 is given as “Not Active”; at Cytochrome P450 3A4, “Dose-dependent effect”; on Cytochrome P450 1A2, “Not Active”; on Cytochrome P450 3A5 [4], “Active”; on Cytochrome P450 3A5 [5], “Dose-dependent effect”. In data set [2], this compound returned a bioavailability of 43%. In data set [3], this compound returned a clearance of 33 mL/min/kg. Further, in [6], the pEC50 was 8.30. The inhibition entry in data set [7] was “Active”.
Turning to `CCc1nnc([C@@H](C)NS(=O)(=O)c2ccc(Cl)cc2)n1CC`, in data set [8], the inhibition result was “inactive”.
Take `CCn1c([C@@H](C)NS(=O)(=O)c2ccc(Cl)cc2)nc2ccccc21`: in data set [1], the microsomal CLint was over 100 µL/min/mg. For the same compound, in data set [2], the bioavailability turned out to be 5%. The inhibition entry in data set [9] and in data set [10] was “Active” in each case. Besides, the pEC50 in data set [6] was 7.30.
